The source of these data is ChEMBL document CHEMBL1145361, “3-Amino-1-alkyl-cyclopentane carboxamides as small molecule antagonists of the human and murine CC chemokine receptor 2” (Bioorg Med Chem Lett, 2007).

The target in data set [1] is C-C chemokine receptor type 2 (Mus musculus, UniProt P51683). Nature of the data set: Displacement of [125I]MCP1 from mouse CCR2 receptor expressed in CHO cells. It is filed as cell-based.
Data set [2] deals with C-C chemokine receptor type 2 (Homo sapiens, UniProt P41597, I40L). Nature of the data set: Displacement of [125I]MCP1 from human CCR2 I40L mutant expressed in CHO cells. It is filed as cell-based. Summed up:
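Radioligand competition was run at room temperature for 45 min in 50 mM Hepes, 5 mM MgCl2, 1 mM CaCl2, pH 7.4, with 0.5% BSA and protease inhibitors. The reaction was stopped by filtration through GF/B filters presoaked in 0.10% polyethyleneimine to separate bound from free ligand.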

For data set [3], the target named is C-C chemokine receptor type 2 (Homo sapiens, UniProt P41597). Nature of the data set: Inhibition of Ca2+ flux in human monocytes. It is filed as functional, cell-based. For orientation: Calcium assays in cells follow changes in intracellular calcium, usually with a dye or a luminescent sensor.
Sequence of C-C chemokine receptor type 2 (Homo sapiens, UniProt P41597) (P41597 whole entry): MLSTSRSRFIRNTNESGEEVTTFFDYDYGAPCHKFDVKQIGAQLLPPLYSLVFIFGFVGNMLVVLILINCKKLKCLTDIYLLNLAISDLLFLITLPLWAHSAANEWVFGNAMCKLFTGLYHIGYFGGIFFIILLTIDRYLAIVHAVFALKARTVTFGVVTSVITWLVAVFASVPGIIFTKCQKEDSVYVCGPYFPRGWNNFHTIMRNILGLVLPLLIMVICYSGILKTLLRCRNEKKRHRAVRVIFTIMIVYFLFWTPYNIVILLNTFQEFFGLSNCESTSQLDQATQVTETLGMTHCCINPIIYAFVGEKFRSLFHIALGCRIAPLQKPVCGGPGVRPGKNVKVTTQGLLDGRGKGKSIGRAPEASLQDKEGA
A short description of data set [4]: Cmax in Sprague-Dawley rat at 3 mg/kg, po. As to conditions: in vivo. The format is ADME, organism-based. More on the design: dose 3 mg/kg, route oral. Put shortly:
(§1)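 Male Sprague–Dawley rats were dosed intravenously at 1.0 mg/kg and orally at 3.0 mg/kg. Clearance, volume of distribution, t1/2, Cmax, Tmax, oral bioavailability (F%) and AUC were determined, with oral AUC normalized.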

Data set [5] is described as follows: Half life in Sprague-Dawley rat at 3 mg/kg, po. The format is ADME, organism-based. More on the design: dose 3 mg/kg, route oral. As to conditions: in vivo. Put shortly: as §1
The nature of data set [6]: Volume of distribution in Sprague-Dawley rat at 1 mg/kg, iv. It is filed as ADME, organism-based. More on the design: dose 1 mg/kg, route intravenous. As to conditions: in vivo, read-out: Vdss. Put shortly:
as §1

A short description of data set [7]: Clearance in Sprague-Dawley rat at 1 mg/kg, iv. As to conditions: in vivo. The format is ADME, organism-based. More on the design: dose 1 mg/kg, route intravenous. Put shortly: as §1
A short description of data set [8]: Tmax in Sprague-Dawley rat at 3 mg/kg, po. As to conditions: in vivo. The format is ADME, organism-based. More on the design: dose 3 mg/kg, route oral. Summed up: as §1
Data set [9] is described as follows: Bioavailability in Sprague-Dawley rat at 3 mg/kg, po. It is filed as ADME, organism-based. As to conditions: in vivo. Put shortly:
as §1

Data set [10] can be described thus: Half life in Sprague-Dawley rat at 1 mg/kg, iv. As to conditions: in vivo. The format is ADME, organism-based. More on the design: dose 1 mg/kg, route intravenous. Put shortly: as §1
Data set [11] addresses C-C chemokine receptor type 2 (Mus musculus) (UniProt P51683). Briefly: Displacement of [125I]MCP1 from mouse CCR2 receptor expressed in CHO cells at 1 uM. It is filed as cell-based. On the technique in general: Displacement assays read how much labelled ligand stays bound in the presence of the test substance.

Sequence of C-C chemokine receptor type 2 (Homo sapiens, UniProt P41597, I40L) (P41597 whole entry I40L): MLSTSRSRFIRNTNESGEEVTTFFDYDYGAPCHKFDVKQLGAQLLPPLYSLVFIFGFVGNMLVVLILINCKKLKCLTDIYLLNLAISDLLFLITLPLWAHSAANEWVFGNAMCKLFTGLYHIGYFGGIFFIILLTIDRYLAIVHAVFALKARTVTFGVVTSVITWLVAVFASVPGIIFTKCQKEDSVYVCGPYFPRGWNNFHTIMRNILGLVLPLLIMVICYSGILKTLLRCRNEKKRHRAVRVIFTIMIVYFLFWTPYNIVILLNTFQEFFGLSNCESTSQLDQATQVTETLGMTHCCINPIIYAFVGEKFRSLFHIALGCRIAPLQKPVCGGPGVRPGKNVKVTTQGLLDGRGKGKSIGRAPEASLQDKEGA
Sequence of C-C chemokine receptor type 2 (Mus musculus, UniProt P51683) (P51683 whole entry): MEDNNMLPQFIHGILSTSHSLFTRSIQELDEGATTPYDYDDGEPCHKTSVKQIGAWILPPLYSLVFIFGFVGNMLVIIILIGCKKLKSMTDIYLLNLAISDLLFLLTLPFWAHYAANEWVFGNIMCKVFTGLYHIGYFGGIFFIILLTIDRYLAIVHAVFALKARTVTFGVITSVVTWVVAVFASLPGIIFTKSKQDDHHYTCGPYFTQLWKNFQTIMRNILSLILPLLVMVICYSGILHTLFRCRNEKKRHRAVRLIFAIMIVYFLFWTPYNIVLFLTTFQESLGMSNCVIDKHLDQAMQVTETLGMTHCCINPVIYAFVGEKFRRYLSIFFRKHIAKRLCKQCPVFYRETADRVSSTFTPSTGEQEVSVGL
Sequence of C-C chemokine receptor type 2 (Mus musculus) (P51683 whole entry, looked up): as the sequence (P51683 whole entry) above

Take `C[C@H]1CN(C2CCC(CC3CCC3)(C(=O)NCc3cc(F)cc(C(F)(F)F)c3)C2)CC[C@]12C=Cc1ccccc12` (stereo partly specified): the concentration for half-maximal inhibition (IC50) turned out to be 28 nM in data set [1] and 6.3 nM in [2].
Taken in the same sequence, the figures for `CCCC1(C(=O)NCc2cc(F)cc(C(F)(F)F)c2)CCC(N2CC[C@]3(C=Cc4ccccc43)[C@@H](C)C2)C1` (stereo partly specified) were 17 nM and 5 nM.
For `CCC1(C(=O)NCc2cc(C(F)(F)F)cc(C(F)(F)F)c2)CCC(N2CC[C@]3(C=Cc4ccccc43)[C@@H](C)C2)C1` (stereo partly specified), in that order: 17.5 nM and 10 nM.
Consider `CC(C)C[C@]1(C(=O)NCc2cc(F)cc(C(F)(F)F)c2)CC[C@@H](N2CC[C@]3(C=Cc4ccccc43)[C@@H](C)C2)C1`, for which the 50% inhibitory concentration (IC50) in data set [1] amounted to 7.5 nM; in data set [2] it was 3.9 nM; in data set [3], 2.04 nM.
Consider `CC(C)[C@]1(C(=O)NCc2cc(F)cc(C(F)(F)F)c2)CC[C@@H](N2CC[C@]3(C=Cc4ccccc43)[C@@H](C)C2)C1`, for which the concentration in [4] peaked (Cmax) at 414 nM. The figures for the half-life in data set [5] and in data set [10] were 2 h and 2.5 h, respectively. Also, the half-inhibitory concentration (IC50) in data set [1] was determined as 5 nM; in [2], 3.1 nM; in [3] it was 0.71 nM. Moreover, the Vd in [6] was found to be 2.99 L/kg. Besides, the clearance in data set [7] stood at 19.4 mL/min/kg. The time of peak concentration (Tmax) in data set [8] is 0.83 h. In [9], this compound showed a bioavailability of 32%.
On to `C[C@H]1CN([C@@H]2CC[C@](C)(C(=O)NCc3cc(C(F)(F)F)cc(C(F)(F)F)c3)C2)CC[C@]12C=Cc1ccccc12`, for which the results for the IC50 in data set [1] and in [2] were 126 nM and 9 nM, respectively.
`C[C@H]1CN(C2CCC(CC3CCC3)(C(=O)NCc3cc(F)cc(C(F)(F)F)c3)C2)CC[C@]12C=Cc1ccccc12` (single isomer, unassigned; diastereomer 4) [listing 1 of 2 here]: the half-maximal inhibitory concentration (IC50) in data set [2] came out at 229 nM.
Consider `C[C@H]1CN([C@@H]2CC[C@](CC3CCC3)(C(=O)NCc3cc(C(F)(F)F)cc(C(F)(F)F)c3)C2)CC[C@]12C=Cc1ccccc12`, for which the values for the half-inhibitory concentration (IC50) in [1] and in data set [2] were 64 nM and 19 nM, respectively.
For the compound `CCC1(C(=O)NCc2cc(F)cc(C(F)(F)F)c2)CCC(N2CC[C@]3(C=Cc4ccccc43)[C@@H](C)C2)C1` (stereo partly specified), the IC50 in data set [1] was 3.5 nM; in data set [2], 3.3 nM.
For `C[C@H]1CN(C2CCC(CC3CCC3)(C(=O)NCc3cc(F)cc(C(F)(F)F)c3)C2)CC[C@]12C=Cc1ccccc12` (single isomer, unassigned; diastereomer 2), in that order: 147 nM and 32 nM.
Take `C[C@H]1CN(C2CCC(CC3CCC3)(C(=O)NCc3cc(F)cc(C(F)(F)F)c3)C2)CC[C@]12C=Cc1ccccc12` (single isomer, unassigned; diastereomer 4) [listing 2 of 2 here]: the Activity in data set [11] was 49%.
As to `CCCCCCC1(C(=O)NCc2cc(C(F)(F)F)cc(C(F)(F)F)c2)CCC(N2CC[C@]3(C=Cc4ccccc43)[C@@H](C)C2)C1` (stereo partly specified), the IC50 worked out at 279 nM in [1] and 231 nM in data set [2].
In the case of `CCC[C@]1(C(=O)NCc2cc(C(F)(F)F)cc(C(F)(F)F)c2)CC[C@@H](N2CC[C@]3(C=Cc4ccccc43)[C@@H](C)C2)C1`, the IC50 in [1] came to 44.3 nM; in [2], 16 nM.
For `CS[C@]1(C(=O)NCc2cc(C(F)(F)F)cc(C(F)(F)F)c2)CC[C@@H](N2CC[C@]3(C=Cc4ccccc43)[C@@H](C)C2)C1`, the IC50 in data set [1] was determined as 351 nM; in data set [2], 28 nM.
In the case of `COCC1(C(=O)NCc2cc(F)cc(C(F)(F)F)c2)CCC(N2CC[C@]3(C=Cc4ccccc43)[C@@H](C)C2)C1` (stereo partly specified), the half-maximal inhibitory concentration (IC50) in data set [1] stood at 74 nM; in [2] it was 8.5 nM.
For `CSC[C@]1(C(=O)NCc2cc(F)cc(C(F)(F)F)c2)CC[C@@H](N2CC[C@]3(C=Cc4ccccc43)[C@@H](C)C2)C1`, the half-maximal inhibitory concentration (IC50) is 17 nM in data set [1] and 3.5 nM in data set [2].
For `C[C@H]1CN([C@@H]2CC[C@H](C(=O)NCc3cc(C(F)(F)F)cc(C(F)(F)F)c3)C2)CC[C@]12C=Cc1ccccc12`, in data set [2], the concentration for half-maximal inhibition (IC50) amounted to 20 nM. In data set [11], the Activity was 27%.
Turning to `C[C@H]1CN(C2CCC(CC3CCC3)(C(=O)NCc3cc(F)cc(C(F)(F)F)c3)C2)CC[C@]12C=Cc1ccccc12` (single isomer, unassigned; diastereomer 3), the values for the IC50 in [1] and in data set [2] were 559 nM and 135 nM, respectively.
For `CC(C)C[C@]1(C(=O)NCc2cc(C(F)(F)F)cc(C(F)(F)F)c2)CC[C@@H](N2CC[C@]3(C=Cc4ccccc43)[C@@H](C)C2)C1`, in that order: 26 nM and 8 nM.
Taken in the same sequence, the figures for `COCC1(C(=O)NCc2cc(C(F)(F)F)cc(C(F)(F)F)c2)CCC(N2CC[C@]3(C=Cc4ccccc43)[C@@H](C)C2)C1` (stereo partly specified) were 93 nM and 15.5 nM.
In the case of `C[C@H]1CN(C2CCC(CC3CC3)(C(=O)NCc3cc(C(F)(F)F)cc(C(F)(F)F)c3)C2)CC[C@]12C=Cc1ccccc12` (stereo partly specified), the values for the IC50 in [1] and in [2] were 63.5 nM and 20 nM, respectively.
For the compound `C[C@H]1CN([C@@H]2CC[C@@](C(=O)NCc3cc(F)cc(C(F)(F)F)c3)(C3CC3)C2)CC[C@]12C=Cc1ccccc12`, the IC50 in data set [1] is 8 nM; in [2], 1.9 nM; in data set [3] it was 0.63 nM.
For the compound `CC(C)[C@]1(C(=O)NCc2cc(C(F)(F)F)cc(C(F)(F)F)c2)CC[C@@H](N2CC[C@]3(C=Cc4ccccc43)[C@@H](C)C2)C1`, the concentration for half-maximal inhibition (IC50) in data set [1] was found to be 15 nM; in data set [2], 7.6 nM.
For `C[C@H]1CN([C@@H]2CC[C@](C)(C(=O)NCc3cc(F)cc(C(F)(F)F)c3)C2)CC[C@]12C=Cc1ccccc12`, in that order: 57 nM and 4 nM.
Taken in the same sequence, the figures for `C[C@H]1CN(C2CCC(CC3CC3)(C(=O)NCc3cc(F)cc(C(F)(F)F)c3)C2)CC[C@]12C=Cc1ccccc12` (stereo partly specified) were 15 nM and 5.5 nM.
Consider `CSC[C@]1(C(=O)NCc2cc(C(F)(F)F)cc(C(F)(F)F)c2)CC[C@@H](N2CC[C@]3(C=Cc4ccccc43)[C@@H](C)C2)C1`, for which the IC50 in data set [1] came to 65.5 nM; in [2] it was 13 nM.
On to `C[C@H]1CN(C2CCC(C(=O)NCc3cc(C(F)(F)F)cc(C(F)(F)F)c3)(C3CC3)C2)CC[C@]12C=Cc1ccccc12` (stereo partly specified), for which the IC50 stood at 45 nM in data set [1] and 6.5 nM in data set [2].
`CCCCCCC1(C(=O)NCc2cc(F)cc(C(F)(F)F)c2)CCC(N2CC[C@]3(C=Cc4ccccc43)[C@@H](C)C2)C1` (stereo partly specified): the 50% inhibitory concentration (IC50) in [1] is 128 nM; in [2], 27 nM.
For `CS[C@]1(C(=O)NCc2cc(F)cc(C(F)(F)F)c2)CC[C@@H](N2CC[C@]3(C=Cc4ccccc43)[C@@H](C)C2)C1`, in that order: 193 nM and 67 nM.

One may read the IC50 as the midpoint of a concentration-inhibition curve. A high value points to a need for much substance. What is called Cmax is the peak of the concentration-time curve. What is called half-life is the time needed for the level to fall by half in the phase considered. The term clearance denotes the rate of elimination divided by the concentration. The term Tmax denotes the time from dosing to the highest level. As usually defined, the bioavailability is the share of a dose that reaches the circulation, judged against a reference dose that is usually intravenous. Low readings indicate little systemic uptake, high ones much systemic uptake.
